Laboratory results as given in the array DNA melting data of Ke et al. (doi:10.1101/2024.01.08.574731).

How the values were obtained:
[1] = melting temperature; fluorescence melt of hairpins on a sequencing array, two-state fit, raised by 9.35 °C to match UV melts; details: sodium 0.088 M
Outline: (§1)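 Cy3 signals were normalised both to pre-quench Cy3 and to control constructs. They came from library hairpins carrying annealed Cy3 and quencher oligos on a sequenced MiSeq flow cell, imaged in 50 mM Na-HEPES pH 8.0, 25 mM NaCl, in 2.5 °C steps up to 60 °C. Bootstrapped two-state fits gave melting temperature and folding enthalpy, and four replicates were combined by inverse variance. Fitted temperatures were then raised by 9.35 °C to match UV melts.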

[2] = folding enthalpy; higher = less favourable; fluorescence melt of hairpins on a sequencing array, two-state fit; details: sodium 0.088 M
Outline: as §1

## GATCGTCCTCACGATC ((((((....))))))
[1]
  Tm: 53.5 °C
[2]
  folding enthalpy: -42.9 kcal/mol

## GATCGTCGCCACGATC ((((((....))))))
[1]
  Tm: 53.8 °C
[2]
  folding enthalpy: -42.1 kcal/mol

## GATCGTCGGCACGATC ((((((....))))))
[1]
  Tm: 53 °C
[2]
  folding enthalpy: -21.4 kcal/mol

## GATCGTCTATACGATC ((((((....))))))
[1]
  Tm: 54.8 °C
[2]
  folding enthalpy: -38.9 kcal/mol

## GATCGTCTCAACGATC ((((((....))))))
[1]
  Tm: 57.6 °C
[2]
  folding enthalpy: -41.6 kcal/mol

## GATCGTCTCCACGATC ((((((....))))))
[1]
  Tm: 53.7 °C
[2]
  folding enthalpy: -38.1 kcal/mol

## GATCGTCTCGACGATC ((((((....))))))
[1]
  Tm: 65.3 °C
[2]
  folding enthalpy: -40.9 kcal/mol

## GATCGTCTGCACGATC ((((((....))))))
[1]
  Tm: 55.3 °C
[2]
  folding enthalpy: -38.3 kcal/mol

## GATCGTCTTAACGATC ((((((....))))))
[1]
  Tm: 58.5 °C
[2]
  folding enthalpy: -41.3 kcal/mol

## GATCGTCTTCACGATC ((((((....))))))
[1]
  Tm: 53.4 °C
[2]
  folding enthalpy: -45.7 kcal/mol

## GATCGTGATAACGATC ((((((....))))))
[1]
  Tm: 63.6 °C
[2]
  folding enthalpy: -40.2 kcal/mol

## GATCGTGCAAACGATC ((((((....))))))
[1]
  Tm: 66.9 °C
[2]
  folding enthalpy: -33 kcal/mol

## GATCGTGCACACGATC ((((((....))))))
[1]
  Tm: 64.7 °C
[2]
  folding enthalpy: -41.3 kcal/mol

## GATCGTGCCCACGATC ((((((....))))))
[1]
  Tm: 59.7 °C
[2]
  folding enthalpy: -39.8 kcal/mol

## GATCGTGCTCACGATC ((((((....))))))
[1]
  Tm: 58.9 °C
[2]
  folding enthalpy: -48.2 kcal/mol

## GATCGTGCTGACGATC ((((((....))))))
[1]
  Tm: 55.8 °C
[2]
  folding enthalpy: -36.4 kcal/mol

## GATCGTGGAAACACGATC (((((((....)))))))
[1]
  Tm: 66.3 °C
[2]
  folding enthalpy: -41.2 kcal/mol

## GATCGTGGAAACATGGTC ((.(.((....)).).))
[1]
  Tm: 32.7 °C
[2]
  folding enthalpy: -20.4 kcal/mol

## GATCGTGGAACGATC ((((((...))))))
[1]
  Tm: 66.8 °C
[2]
  folding enthalpy: -35.7 kcal/mol

## GATCGTGGAGACGATC ((((((....))))))
[1]
  Tm: 57.8 °C
[2]
  folding enthalpy: -42.4 kcal/mol

## GATCGTGGCACGATC ((((((...))))))
[1]
  Tm: 59.8 °C
[2]
  folding enthalpy: -45.8 kcal/mol

## GATCGTGGGAACGATC ((((((....))))))
[1]
  Tm: 61 °C
[2]
  folding enthalpy: -38.5 kcal/mol

## GATCGTGGGGACGATC ((((((....))))))
[1]
  Tm: 54.3 °C
[2]
  folding enthalpy: -36.2 kcal/mol

## GATCGTGTCACGATC ((((((...))))))
[1]
  Tm: 59.3 °C
[2]
  folding enthalpy: -38.2 kcal/mol

## GATCGTGTCGACGATC ((((((....))))))
[1]
  Tm: 60.3 °C
[2]
  folding enthalpy: -33.9 kcal/mol

## GATCGTGTTAACGATC ((((((....))))))
[1]
  Tm: 66.9 °C
[2]
  folding enthalpy: -36 kcal/mol

## GATCGTGTTCACGATC ((((((....))))))
[1]
  Tm: 58.8 °C
[2]
  folding enthalpy: -44.2 kcal/mol

## GATCGTTACCACGATC ((((((....))))))
[1]
  Tm: 54.3 °C
[2]
  folding enthalpy: -45.6 kcal/mol

## GATCGTTAGACGATC ((((((...))))))
[1]
  Tm: 52.9 °C
[2]
  folding enthalpy: -34.8 kcal/mol

## GATCGTTATACGATC ((((((...))))))
[1]
  Tm: 57.9 °C
[2]
  folding enthalpy: -36.4 kcal/mol

## GATCGTTCCACGATC ((((((...))))))
[1]
  Tm: 59.6 °C
[2]
  folding enthalpy: -40.1 kcal/mol

## GATCGTTCCTACGATC ((((((....))))))
[1]
  Tm: 56.7 °C
[2]
  folding enthalpy: -41.9 kcal/mol

## GATCGTTCTCACGATC ((((((....))))))
[1]
  Tm: 54.8 °C
[2]
  folding enthalpy: -40.8 kcal/mol

## GATCGTTGATACGATC ((((((....))))))
[1]
  Tm: 54.3 °C
[2]
  folding enthalpy: -35.3 kcal/mol

## GATCGTTGCTACGATC ((((((....))))))
[1]
  Tm: 56.3 °C
[2]
  folding enthalpy: -35.9 kcal/mol

## GATCGTTGTTACGATC ((((((....))))))
[1]
  Tm: 57.4 °C
[2]
  folding enthalpy: -37.7 kcal/mol

## GATCGTTTCAACGATC ((((((....))))))
[1]
  Tm: 59.7 °C
[2]
  folding enthalpy: -42 kcal/mol

## GATCGTTTCGACGATC ((((((....))))))
[1]
  Tm: 57.7 °C
[2]
  folding enthalpy: -43.1 kcal/mol

## GATCGTTTCTACGATC ((((((....))))))
[1]
  Tm: 55.8 °C
[2]
  folding enthalpy: -43 kcal/mol

## GATCGTTTGCACGATC ((((((....))))))
[1]
  Tm: 54.7 °C
[2]
  folding enthalpy: -27 kcal/mol

## GATCGTTTTGACGATC ((((((....))))))
[1]
  Tm: 57.2 °C
[2]
  folding enthalpy: -40.3 kcal/mol

## GATCTAAAAGTAGATC ((((((....))))))
[1]
  Tm: 29.6 °C
[2]
  folding enthalpy: -17.5 kcal/mol

## GATCTAAACCTAGATC ((((((....))))))
[1]
  Tm: 39.3 °C
[2]
  folding enthalpy: -33.8 kcal/mol

## GATCTAAACTAGATC ((((((...))))))
[1]
  Tm: 36.1 °C
[2]
  folding enthalpy: -23.9 kcal/mol

## GATCTAACAATAGATC ((((((....))))))
[1]
  Tm: 33.9 °C
[2]
  folding enthalpy: -17.6 kcal/mol

## GATCTAACATTAGATC ((((((....))))))
[1]
  Tm: 39.6 °C
[2]
  folding enthalpy: -22.6 kcal/mol

## GATCTAACCATAGATC ((((((....))))))
[1]
  Tm: 38.2 °C
[2]
  folding enthalpy: -31.7 kcal/mol

## GATCTAACCCTAGATC ((((((....))))))
[1]
  Tm: 37.5 °C
[2]
  folding enthalpy: -31.1 kcal/mol

## GATCTAACGTAGATC ((((((...))))))
[1]
  Tm: 36.1 °C
[2]
  folding enthalpy: -24.5 kcal/mol

## GATCTAAGACTAGATC ((((((....))))))
[1]
  Tm: 34.3 °C
[2]
  folding enthalpy: -19.9 kcal/mol

## GATCTAAGATTAGATC ((((((....))))))
[1]
  Tm: 37.5 °C
[2]
  folding enthalpy: -32.1 kcal/mol

## GATCTAAGTATAGATC ((((((....))))))
[1]
  Tm: 37.9 °C
[2]
  folding enthalpy: -27.7 kcal/mol

## GATCTAATCCTAGATC ((((((....))))))
[1]
  Tm: 38.3 °C
[2]
  folding enthalpy: -25.6 kcal/mol

## GATCTAATGTTAGATC ((((((....))))))
[1]
  Tm: 40.2 °C
[2]
  folding enthalpy: -34.3 kcal/mol

## GATCTACAATTAGATC ((((((....))))))
[1]
  Tm: 35.6 °C
[2]
  folding enthalpy: -21.3 kcal/mol

## GATCTACATTAGATC ((((((...))))))
[1]
  Tm: 37.5 °C
[2]
  folding enthalpy: -25 kcal/mol

## GATCTACCCCTAGATC ((((((....))))))
[1]
  Tm: 39.9 °C
[2]
  folding enthalpy: -38.4 kcal/mol

## GATCTACCCTTAGATC ((((((....))))))
[1]
  Tm: 41.8 °C
[2]
  folding enthalpy: -35.6 kcal/mol

## GATCTACCGCTAGATC ((((((....))))))
[1]
  Tm: 40 °C
[2]
  folding enthalpy: -29.4 kcal/mol

## GATCTACCGTTAGATC ((((((....))))))
[1]
  Tm: 37.8 °C
[2]
  folding enthalpy: -30.5 kcal/mol

## GATCTACCTCTAGATC ((((((....))))))
[1]
  Tm: 37.8 °C
[2]
  folding enthalpy: -36.3 kcal/mol

## GATCTACCTTTAGATC ((((((....))))))
[1]
  Tm: 38.3 °C
[2]
  folding enthalpy: -30.4 kcal/mol

## GATCTACGCGTAGATC ((((((....))))))
[1]
  Tm: 55.5 °C
[2]
  folding enthalpy: -52.1 kcal/mol

## GATCTACGCTAGATC ((((((...))))))
[1]
  Tm: 43.4 °C
[2]
  folding enthalpy: -18.5 kcal/mol

## GATCTACGTATAGATC ((((((....))))))
[1]
  Tm: 41.2 °C
[2]
  folding enthalpy: -33.8 kcal/mol

## GATCTACTCATAGATC ((((((....))))))
[1]
  Tm: 41.7 °C
[2]
  folding enthalpy: -35.5 kcal/mol

## GATCTACTGATAGATC ((((((....))))))
[1]
  Tm: 39.3 °C
[2]
  folding enthalpy: -28.8 kcal/mol

## GATCTACTGCTAGATC ((((((....))))))
[1]
  Tm: 40.1 °C
[2]
  folding enthalpy: -26.1 kcal/mol

## GATCTAGACATAGATC ((((((....))))))
[1]
  Tm: 47.9 °C
[2]
  folding enthalpy: -35 kcal/mol

## GATCTAGCCTAGATC ((((((...))))))
[1]
  Tm: 40.8 °C
[2]
  folding enthalpy: -28.4 kcal/mol

## GATCTAGCGAAAGCTATC (((..(((....))))))
[1]
  Tm: 22.8 °C
[2]
  folding enthalpy: -10.5 kcal/mol

## GATCTAGCTTAGATC ((((((...))))))
[1]
  Tm: 38.1 °C
[2]
  folding enthalpy: -29.4 kcal/mol
